The list is not random: actives were taken first. Their share in the collection is about 2.2%.
SUMO1-SIM PPI = modulators of human SUMO1-mediated protein-protein interactions; SUMO1 binding to a labelled peptide, TR-FRET, 1 h; AID 602429; P63165; 360,000 compounds, 0.33% hits; inhibition, % at 20 µM; in the data active = inhibition above about 37%
DNMT1 block = inhibitors of human DNMT1. P26358. DNMT1 molecular beacon, Hinp1I cleavage, fluorescence. inhibition (reported as % activation of signal), % at 10 µM. 360,000 compounds, 0.83% hits; in the data active = inhibition above about 50%
Target sequence (P26358 504-1616 limits assumed): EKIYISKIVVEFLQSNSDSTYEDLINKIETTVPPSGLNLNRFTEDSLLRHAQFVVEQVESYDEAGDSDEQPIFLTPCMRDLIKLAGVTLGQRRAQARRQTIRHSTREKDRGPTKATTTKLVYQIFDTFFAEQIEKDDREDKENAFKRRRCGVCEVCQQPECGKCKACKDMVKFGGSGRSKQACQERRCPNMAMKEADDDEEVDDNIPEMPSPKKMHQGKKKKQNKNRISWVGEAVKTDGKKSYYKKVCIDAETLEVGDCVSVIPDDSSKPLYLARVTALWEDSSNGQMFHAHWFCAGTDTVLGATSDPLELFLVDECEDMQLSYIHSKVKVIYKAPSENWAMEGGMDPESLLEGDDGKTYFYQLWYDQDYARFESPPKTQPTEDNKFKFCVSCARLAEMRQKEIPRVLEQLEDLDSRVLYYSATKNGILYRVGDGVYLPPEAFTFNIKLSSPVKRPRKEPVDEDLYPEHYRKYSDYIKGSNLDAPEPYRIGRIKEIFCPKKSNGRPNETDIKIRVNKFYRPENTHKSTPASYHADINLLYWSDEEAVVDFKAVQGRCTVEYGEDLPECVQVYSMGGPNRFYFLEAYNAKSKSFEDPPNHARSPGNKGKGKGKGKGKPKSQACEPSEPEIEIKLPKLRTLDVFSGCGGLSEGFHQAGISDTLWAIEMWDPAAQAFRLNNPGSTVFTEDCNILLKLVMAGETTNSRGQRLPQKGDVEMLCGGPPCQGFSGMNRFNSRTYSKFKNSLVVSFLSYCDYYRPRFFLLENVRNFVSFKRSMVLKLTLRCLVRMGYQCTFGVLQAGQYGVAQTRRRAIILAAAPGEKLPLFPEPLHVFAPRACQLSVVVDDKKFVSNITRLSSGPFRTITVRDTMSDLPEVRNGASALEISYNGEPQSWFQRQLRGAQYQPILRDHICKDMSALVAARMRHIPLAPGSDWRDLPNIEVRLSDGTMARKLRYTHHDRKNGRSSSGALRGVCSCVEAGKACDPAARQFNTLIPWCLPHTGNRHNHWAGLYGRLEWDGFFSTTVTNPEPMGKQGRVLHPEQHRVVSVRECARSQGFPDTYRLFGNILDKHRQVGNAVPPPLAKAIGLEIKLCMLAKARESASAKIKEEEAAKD
Scp1 inh = Scp-1 (human) phosphatase inhibition; Q9GZU7; Recombinant Scp1, phosphopeptide, malachite green phosphate absorbance; inhibition, % at 20 µM; 340,000 compounds, 0.88% hits; AID 493091;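 active = inhibition above about 50% at 20 µM, limit read from the data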;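 note: plate controls were DMSO wells with enzyme for no effect and wells lacking enzyme for full effect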
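assay system = SCP-1 phosphatase catalytic domain, residues 76-261 | buffer or medium = 50 mM Tris acetate pH 5.5, 0.005% Tween-20, 10 mM MgCl2 | incubation = enzyme reaction 45 min at room temperature, colour 5 min, stabilisation 30 min | signal = Phosphate-binding colour reagent, absorbance read at 630 nm | measure = % inhibition at 20 µM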
LMPTP inh = LMPTP (human) inhibition; AID 651560; recombinant LMPTP-A, OMFP fluorogenic substrate, fluorescence intensity; P24666; 360,000 compounds, 0.22% hits; inhibition, % at 20 µM;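 active = compounds that cut the enzyme signal by at least half of the control window in the single-dose screen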;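 note: plate controls were DMSO wells with enzyme plus substrate for no effect and substrate without enzyme for full effect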
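Material: LMPTP-A; amount: 0.625 nM enzyme; doses: single 20 µM dose; times: reaction 50 min, room temperature, dark; technique: fluorescence intensity of OMFP turnover product; benchmarks: no-enzyme and uninhibited controls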
STEP block = inhibitors of human striatal-enriched phosphatase STEP; P54829; recombinant STEP, OMFP fluorogenic substrate, fluorescence; inhibition, % at 20 µM; 360,000 compounds, 0.25% hits;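 active = inhibition at 20 µM, scaled per plate between control wells, above about 37%, limit read from the data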;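 note: 0% = DMSO with enzyme and substrate and 100% = substrate only without enzyme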
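Assay system: isolated STEP enzyme / Timing: 20 min at room temperature, dark / Doses: 20 µM, 1% DMSO / Technique: fluorescence intensity, excitation 480 nm, emission 540 nm / Reagent: fluorogenic phosphatase substrate OMFP at 25 µM final / Measure: percent inhibition scaled to no-enzyme and uninhibited-enzyme controls, plate-pattern corrected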
GRK2 inh = blocks RNA aptamer binding to human GRK2; inhibition of aptamer binding, % at 10 µM; P25098; 330,000 compounds, 0.59% hits; bead flow cytometry, FAM-aptamer displacement from GRK2;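 active = inhibition of aptamer binding above 40%, roughly 3 SD of noise, on plates passing a quality check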;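 note: median bead fluorescence of bound FAM aptamer so fluorescent compounds give negative values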
Scp-1 conf = confirmation of human Scp-1 phosphatase inhibitors | recombinant SCP-1 catalytic domain, phosphate release, malachite green absorbance | 2,500 compounds, 61% hits | shares compounds with Scp1 inh | inhibition, % at 20 µM | AID 540281;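 note: plate controls were DMSO with enzyme for no effect and buffer wells lacking enzyme for full effect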
Scp-1 MG ctr = interferes with malachite green readout, flagging false Scp-1 hits | shares compounds with Scp1 inh | Colorimetric interference counterscreen, malachite green absorbance 630 nm | apparent inhibition (interference), % at 20 µM | 2,500 tested, under 10 active | AID 540313;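 note: compounds added after enzyme reaction finished so only phosphate colour detection is probed; plate controls were DMSO wells with completed Scp-1 reaction for no effect and substrate wells lacking enzyme for full effect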
Scp1 DSF = binds human Scp-1, shifting its melting temperature. Recombinant SCP1, Sypro Orange thermal shift Tm. 1,500 compounds, 25% hits. thermal shift relative to vanadate control, % at 40 µM. shares compounds with Scp1 inh;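 active = substances whose mean melting-temperature shift, as a percentage of the reference inhibitor's shift, reaches about 5.3%, limit read from the data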;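 note: 0% = Tm of DMSO wells and 100% = Tm with sodium orthovanadate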
* marks the source's active call; other numbers are inactive results; . = not tested or not shown.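 Rule for the calls, unless noted: active = inhibition of at least 30% at 20 µM; inactive = the rest.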

SMILES | SUMO1-SIM PPI | DNMT1 block | Scp1 inh | LMPTP inh | STEP block | GRK2 inh | Scp-1 conf | Scp-1 MG ctr | Scp1 DSF
Cc1csc(N=Nc2ccc(N(C)C)cc2)[n+]1[O-] | 0 | -13 | . | 25 | 18 | . | . | . | .
O=C(N/N=C/C=C/c1ccco1)c1cccnc1 | 11 | 9 | 16 | 1 | 2 | 2 | . | . | .
CC(=O)OCCCn1c(C)[n+](C)c2cc(Cl)c(Cl)cc21 | -3 | 9 | 73* | -1 | -4 | 0 | -7 | -11 | .
Cc1ccc2nc(/C(C#N)=C/c3ccc(-c4ccccc4C(=O)O)o3)[nH]c2c1 | 0 | 21 | 54* | 5 | 4 | 18 | 47* | -13 | 7.3*
CCOc1ccccc1-c1nc(-c2cc3ccc(C)cc3[nH]c2=O)no1 | 0 | 4 | 57* | 3 | 33 | 1 | 39* | -4 | -4
CC(C)c1ccc(NS(=O)(=O)c2ccc3c(c2)oc(=O)n3C)cc1 | 4 | -1 | -13 | 1 | 0 | 3 | -20 | -23 | .
C=Cn1cc(CNC[C@H]2O[C@@H](n3ccc(N)nc3=O)[C@H](O)[C@@H]2O)c(C)n1 | -1 | 4 | . | -4 | -1 | . | . | . | .
CC(=O)c1ccc(NC(=O)c2noc3c2CCC3)cc1 | 5 | 42 | 62* | 1 | 1 | 26 | 54* | -13 | -1
CC(=O)OCCCCCCCCCCC[N+]1(C)CCCCC1 | 0 | -1 | 45 | 0 | -1 | 0 | . | . | .
C[C@H](CO)N1C[C@H](C)[C@@H](CN(C)Cc2ccncc2)OCc2cnnn2CCCC1=O | 0 | -5 | . | -4 | 0 | . | . | . | .
O=C(O)Cc1ccc(NC(=O)c2ccc3c(c2)C(=O)N(Cc2ccco2)C3=O)cc1 | -10 | 38 | 69* | 3 | 16 | 8 | 58* | -16 | 6.8*
Cc1nc(NC(=O)COC(=O)C2CC2C)c(Cl)cc1Cl (stereo not drawn) | 7 | 2 | 51* | 0 | 0 | 4 | -3 | -16 | .
CCOC(=O)CC1(C)OCC(C[N+]2(C)CCCCC2)O1 (stereo not drawn) | 9 | -1 | 93* | -1 | 1 | 1 | 93* | -5 | -20
COc1cccc(NS(=O)(=O)c2cc3c(cc2C)N(C(C)=O)CCO3)c1 | -1 | -1 | 87* | -1 | 2 | 0 | -24 | -20 | .
C=CCC[C@H](Cc1ccc(F)cc1)C(=O)OC[C@H](Cc1c[nH]c2ccccc12)NC(=O)[C@H](CC=C)CC(=O)N(CCO)Cc1ccccc1 | 3 | -32 | -18 | 6 | 1 | 3 | . | . | .
COc1cccc(CC(=O)OCC(=O)N(C)CC(=O)Nc2ccccc2Cl)c1 | 3 | 2 | -6 | -3 | -1 | 0 | . | . | .
NC(=O)c1cc(S(=O)(=O)NCc2ccccc2)cs1 | 2 | -1 | 0 | -2 | -1 | 4 | . | . | .
O=C1C=CC(=Nc2ccc3c(c2)Cc2cc(F)ccc2-3)O1 | 8 | -16 | 11 | 1 | 0 | . | . | . | .
Cc1cccc(N2CCN(C(=O)c3ccc(S(=O)(=O)N(C)c4ccccc4)cc3)CC2)c1C | -4 | -5 | 99* | 4 | 0 | 0 | 75* | -17 | -26
Nc1nc(Nc2ccccc2)sc1C(=O)c1ccccc1 | -24 | -8 | 5 | 3 | 2 | 1 | . | . | .
Nc1nnc(CC(=O)N/N=C/c2ccc(-c3cccc(C(=O)O)c3)o2)s1 | 11 | -1 | 54* | -2 | 1 | 2 | 45* | -6 | 1
CC(=O)Nc1ccc(S(=O)(=O)N/N=C/c2ccc(C)o2)cc1 | -1 | 28 | 67* | 14 | 33 | 3 | 20 | -10 | .
O=C(c1cc(-c2cccc(Cl)c2)nc2ccccc12)N1CCN(c2ccccn2)CC1 | -3 | -2 | 0 | 6 | 1 | 0 | . | . | .
CCCCc1c(CCC)c(=N)c2ccccc2n1C | 1 | 0 | 91* | 10 | -1 | 3 | 7 | -10 | .
Cc1ccc(N2CC(C(=O)Nc3nnc(SCCC4OCCO4)s3)CC2=O)cc1 (stereo not drawn) | 7 | -1 | -8 | -1 | -3 | 6 | -22 | -19 | .
SMILES | SUMO1-SIM PPI | DNMT1 block | Scp1 inh | LMPTP inh | STEP block | GRK2 inh | Scp-1 conf | Scp-1 MG ctr | Scp1 DSF
CC(C)(C)S(=O)N1Cc2cc(C(=O)NCC(F)(F)F)nc(-c3cccc(-c4cccc(F)c4)c3)c2[C@@H]1CCO (stereo partly drawn) | -1 | -16 | . | 2 | -2 | . | . | . | .
CC(=O)c1sc(NC(=O)C2CC(=O)N(Cc3ccccc3)C2)nc1-c1ccccc1 (stereo not drawn) | -10 | -2 | -6 | 1 | 1 | 0 | -24 | -22 | .
COC(=O)[C@]12CCCCC=C1N(Cc1ccc(Cl)cc1Cl)C(=O)[C@H](CC(=O)N1CCN(C(=O)c3ccco3)CC1)C2 | 4 | . | . | 0 | . | . | . | . | .
Cc1cccc(C)c1NC(=O)C1(C)CSCC(=O)N1CCc1ccccc1 (stereo not drawn) | 3 | . | . | 0 | . | . | . | . | .
Cc1c(/C(O)=C2/C(=O)C(=O)N(CCN3CCOCC3)C2c2ccco2)cnn1-c1ccccc1 (stereo not drawn) | -6 | 0 | -4 | 1 | 1 | . | -13 | -7 | .
C=CCn1c(Cc2cccs2)nnc1SCC(=O)NCc1ccco1 | 4 | 9 | 53* | 6 | -1 | 6 | 47* | -23 | 2
Cc1ccc(/C=N/NC(=O)c2cc(C)oc2C)cc1 | -11 | 1 | -10 | -1 | 0 | 0 | . | . | .
Cn1cnc2c1c(=O)n(Cc1cccc(Br)c1)c(=O)n2C | 5 | -1 | -7 | -2 | -2 | 0 | . | . | .
Cc1noc(C)c1COc1ccc(C(=O)OCC(=O)N2c3ccccc3NC(=O)C2(C)C)cc1 | 5 | 23 | 69* | 1 | -3 | 13 | 46* | -21 | -3
Cc1ccc(NC(=O)c2noc3c2CCc2ccccc2-3)cc1 | -3 | 0 | 56* | 1 | -1 | 1 | -16 | -15 | .
CCn1nnnc1SCC(=O)Nc1nc(C)c(C)s1 | 0 | 0 | 8 | 0 | 1 | 4 | . | . | .
Cc1c(C(=O)NCCN2CCOC2=O)oc2c(F)cccc12 | 2 | 0 | 1 | -1 | -2 | 2 | -19 | -16 | .
COC(=O)c1ccccc1NC(=O)c1cc[n+](C)cc1 | -34 | 0 | 51* | -2 | -3 | 3 | -12 | -22 | .
